Assay results of several laboratories.
FABP4: Fatty acid-binding protein, adipocyte (FABP4, Homo sapiens, UniProt P15090)
Sialidase-2: Sialidase-2 (Homo sapiens, UniProt Q9Y3R4)
ACHE: Acetylcholinesterase (ACHE, Homo sapiens, UniProt P22303)
DPP4: Dipeptidyl peptidase 4 (DPP4, Homo sapiens, UniProt P27487)

SMILES | target | test | test system | conditions | IC50 [µM]
CCOC(=O)c1ccc(OC(=O)CCCCCN=C(N)N)cc1 | Tryptase beta-2 (TPSB2, Homo sapiens, UniProt P20231) | enzyme activity, inhibitor | – | – | 0.00428
NS(=O)(=O)C(F)(F)C(F)(F)C(F)(F)C(F)(F)C(F)(F)C(F)(F)C(F)(F)C(F)(F)F | FABP4 | ligand displacement, fluorescence | – | pH 7.5 | 17
CC(C)C[C@H](NC(=O)[C@H](CO)NC(=O)[C@@H](NC(=O)[C@@H]1CCCN1C(=O)[C@@H](N)CCCCN)C(C)C)C(=O)N[C@@H](CO)C(=O)N[C@@H](Cc1ccc(O)cc1)C(=O)N[C@@H](CCCNC(=N)N)C(=O)NCC(=O)NCC(=O)N[C@H](CC(C)C)C(=O)NCC(=O)N[C@H](C)C(=O)N[C@H](CO)C(=O)N[C@H](Cc1c[nH]c2ccccc12)C(=O)N[C@H](Cc1c[nH]cn1)C(=O)N[C@H](CCCNC(=N)N)C(=O)N[C@@H](Cc1ccc2ccccc2c1)C(=O)N[C@@H](CCCNC(=N)N)C(=O)N[C@@H](CCCNC(=N)N)C(N)=O | C-X-C chemokine receptor type 4 (CXCR4, Homo sapiens, UniProt P61073) | ligand displacement in cells, fluorescence | – | – | 0.76
CCCCCCN[C@H]1[C@H]([C@H](O)[C@H](O)CO)OC(C(=O)O)=C[C@@H]1O | Sialidase-2 | enzyme activity, inhibitor | – | – | 16
CCc1ccc(C=Nc2ccc(SCc3cc(=O)c(O)co3)cc2)cc1 | ACHE | enzyme activity, inhibitor, Ellman | – | – | 8.46
CCCCCC(=O)N(C)[C@H]1[C@H]([C@H](O)[C@H](O)CO)OC(C(=O)O)=C[C@@H]1O | Sialidase-2 | enzyme activity, inhibitor | – | – | 140
COc1cccc(C=Nc2ccc(SCc3cc(=O)c(O)co3)cc2)c1 | ACHE | enzyme activity, inhibitor, Ellman | – | – | 19.9
CC(=O)c1c(C)c2cnc(Nc3ccc(C4CCN(CCS(C)(=O)=O)CC4)cn3)nc2n(C2CCCC2)c1=O | Cytochrome P450 2C9 (CYP2C9, Homo sapiens, UniProt P11712) | enzyme activity, inhibitor | human, liver microsomes | – | > 10
NC(=O)CC[C@H](NC(=O)[C@@H]1CCCN1C(=O)[C@H](CCC(N)=O)NC(=O)[C@@H]1CCCN1C(=O)[C@@H](N)Cc1ccc(O)cc1)C(=O)O | DPP4 | enzyme activity, inhibitor, absorbance | – | pH 8 | 23.9
O=c1cc(CSc2ccc(N=Cc3ccccc3C(F)(F)F)cc2)occ1O | ACHE | enzyme activity, inhibitor, Ellman | – | – | 8.05
CC(C)CNC(=O)N[C@H]1[C@H]([C@H](O)[C@H](O)CO)OC(C(=O)O)=C[C@@H]1O | Sialidase-2 | enzyme activity, inhibitor | – | – | 30
CC(C)(C)c1ccc(C=Nc2ccc(SCc3cc(=O)c(O)co3)cc2)cc1 | ACHE | enzyme activity, inhibitor, Ellman | – | – | 17.4
O=C(O)C(F)(F)C(F)(F)C(F)(F)F | FABP4 | ligand displacement, fluorescence | – | pH 7.5 | 2840
CC(=O)N(C)[C@H]1[C@H]([C@H](O)[C@H](O)CO)OC(C(=O)O)=C[C@@H]1O | Sialidase-2 | enzyme activity, inhibitor | – | – | > 500
CC[C@@H](C)[C@H](NC(=O)COc1c(NC(C)=O)cc(-c2nc3ccccc3s2)cc1OC)C(=O)OC | ACHE | enzyme activity, inhibitor, Ellman | – | – | > 256
CCCCNC(=O)N[C@H]1[C@H]([C@H](O)[C@H](O)CO)OC(C(=O)O)=C[C@@H]1O | Sialidase-2 | enzyme activity, inhibitor | – | – | 380
O=c1cc(CSc2ccc(N=Cc3ccccc3)cc2)occ1O | ACHE | enzyme activity, inhibitor, Ellman | – | – | 8.26
C=CCc1ccc(O)c(-c2cc(CC=C)ccc2O)c1 | DPP4 | enzyme activity, inhibitor, fluorescence | – | – | > 100
C1CO1.C=O.CC(C)(C)CC(C)(C)c1ccc(O)cc1 | Mitogen-activated protein kinase 3 (MAPK3, Homo sapiens, UniProt P27361) | enzyme activity, inhibitor, ADP detection | – | – | 91.9
Cc1cn([C@H]2[C@H]([C@H](O)[C@H](O)CO)OC(C(=O)O)=C[C@@H]2O)nn1 | Sialidase-2 | enzyme activity, inhibitor | – | – | 80
Cc1ccccc1C=Nc1ccc(SCc2cc(=O)c(O)co2)cc1 | ACHE | enzyme activity, inhibitor, Ellman | – | – | 5.3
COC(=O)CNC(=O)COc1c(NC(C)=O)cc(-c2nc3ccccc3s2)cc1OC | ACHE | enzyme activity, inhibitor, Ellman | – | – | > 289
